Data reported in ChEMBL document CHEMBL3603808, “Discovery and structure of a new inhibitor scaffold of the autophagy initiating kinase ULK1” (Bioorg Med Chem, 2015).

Assays:
[1] = biological target: Calcium/calmodulin-dependent protein kinase kinase 2 (Homo sapiens) (UniProt Q96RR4); assay: Inhibition of CAMKKB (unknown origin) at 2 uM by radioactive filter-binding assay
Method in brief: (§1)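 Panel profiling of one compound against 50 kinases, carried out in duplicate at the International Centre for Protein Kinase Profiling. Radioactive filter-binding format.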

[2] = biological target: Dual specificity mitogen-activated protein kinase kinase 1 (Homo sapiens) (UniProt Q02750); assay: Inhibition of MKK1 (unknown origin) at 2 uM by radioactive filter-binding assay; method in brief: as §1
[3] = biological target: Serine/threonine-protein kinase D1 (Homo sapiens) (UniProt Q15139); assay: Inhibition of PKD1 (unknown origin) at 2 uM by radioactive filter-binding assay; method in brief: as §1
Serine/threonine-protein kinase D1 (Homo sapiens), sequence (Q15139 whole entry): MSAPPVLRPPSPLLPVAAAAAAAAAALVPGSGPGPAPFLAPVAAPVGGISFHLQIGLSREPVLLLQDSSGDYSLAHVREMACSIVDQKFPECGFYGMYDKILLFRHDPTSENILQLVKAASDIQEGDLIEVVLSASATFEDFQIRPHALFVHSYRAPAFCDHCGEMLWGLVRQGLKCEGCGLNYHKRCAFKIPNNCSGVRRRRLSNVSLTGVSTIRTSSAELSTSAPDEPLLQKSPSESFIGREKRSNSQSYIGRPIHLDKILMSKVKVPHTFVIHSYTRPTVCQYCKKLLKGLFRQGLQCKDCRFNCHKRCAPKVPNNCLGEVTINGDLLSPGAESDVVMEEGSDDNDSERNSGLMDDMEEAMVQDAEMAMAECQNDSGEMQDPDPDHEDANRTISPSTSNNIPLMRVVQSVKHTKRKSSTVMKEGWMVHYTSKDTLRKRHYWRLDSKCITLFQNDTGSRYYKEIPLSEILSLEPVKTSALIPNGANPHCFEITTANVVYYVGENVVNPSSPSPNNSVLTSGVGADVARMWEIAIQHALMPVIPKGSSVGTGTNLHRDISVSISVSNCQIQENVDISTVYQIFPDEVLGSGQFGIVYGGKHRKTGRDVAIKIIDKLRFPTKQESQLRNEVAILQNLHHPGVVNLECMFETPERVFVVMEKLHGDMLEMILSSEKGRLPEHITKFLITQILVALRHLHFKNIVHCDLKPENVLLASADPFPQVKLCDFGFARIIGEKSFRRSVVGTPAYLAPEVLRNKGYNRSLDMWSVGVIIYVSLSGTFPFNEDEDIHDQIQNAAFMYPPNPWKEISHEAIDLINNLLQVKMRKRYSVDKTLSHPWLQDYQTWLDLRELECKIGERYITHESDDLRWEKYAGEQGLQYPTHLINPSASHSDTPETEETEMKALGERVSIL

[4] = biological target: Interleukin-1 receptor-associated kinase 4 (Homo sapiens) (UniProt Q9NWZ3); assay: Inhibition of IRAK4 (unknown origin) at 2 uM by radioactive filter-binding assay; method in brief: as §1
[5] = biological target: Mitogen-activated protein kinase kinase kinase 7 (Homo sapiens) (UniProt O43318); assay: Inhibition of TAK1 (unknown origin) at 2 uM by radioactive filter-binding assay; method in brief: as §1
Mitogen-activated protein kinase kinase kinase 7 (Homo sapiens), sequence (O43318 whole entry): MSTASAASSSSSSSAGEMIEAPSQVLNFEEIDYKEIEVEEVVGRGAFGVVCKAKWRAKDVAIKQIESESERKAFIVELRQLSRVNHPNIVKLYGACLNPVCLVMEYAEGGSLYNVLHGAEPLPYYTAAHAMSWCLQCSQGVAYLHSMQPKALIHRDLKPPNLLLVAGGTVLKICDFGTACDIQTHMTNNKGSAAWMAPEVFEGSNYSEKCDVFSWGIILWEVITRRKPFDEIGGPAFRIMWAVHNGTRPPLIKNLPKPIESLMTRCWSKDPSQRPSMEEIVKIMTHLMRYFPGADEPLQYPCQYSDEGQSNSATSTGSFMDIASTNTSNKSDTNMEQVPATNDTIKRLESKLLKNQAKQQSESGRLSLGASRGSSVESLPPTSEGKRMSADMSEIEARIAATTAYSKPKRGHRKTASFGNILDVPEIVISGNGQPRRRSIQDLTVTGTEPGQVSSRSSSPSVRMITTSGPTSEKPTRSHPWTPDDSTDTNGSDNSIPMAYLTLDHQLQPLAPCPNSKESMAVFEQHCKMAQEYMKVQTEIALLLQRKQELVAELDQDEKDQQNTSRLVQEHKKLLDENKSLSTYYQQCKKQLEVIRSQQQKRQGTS

[6] = biological target: Tyrosine-protein kinase SYK (Homo sapiens) (UniProt P43405); assay: Inhibition of SYK (unknown origin) at 250 nM by radioactive filter-binding assay; method in brief: as §1
[7] = biological target: Ribosomal protein S6 kinase alpha-1 (Homo sapiens) (UniProt Q15418); assay: Inhibition of RSK1 (unknown origin) at 250 nM by radioactive filter-binding assay; method in brief: as §1
Ribosomal protein S6 kinase alpha-1 (Homo sapiens), sequence (Q15418 whole entry): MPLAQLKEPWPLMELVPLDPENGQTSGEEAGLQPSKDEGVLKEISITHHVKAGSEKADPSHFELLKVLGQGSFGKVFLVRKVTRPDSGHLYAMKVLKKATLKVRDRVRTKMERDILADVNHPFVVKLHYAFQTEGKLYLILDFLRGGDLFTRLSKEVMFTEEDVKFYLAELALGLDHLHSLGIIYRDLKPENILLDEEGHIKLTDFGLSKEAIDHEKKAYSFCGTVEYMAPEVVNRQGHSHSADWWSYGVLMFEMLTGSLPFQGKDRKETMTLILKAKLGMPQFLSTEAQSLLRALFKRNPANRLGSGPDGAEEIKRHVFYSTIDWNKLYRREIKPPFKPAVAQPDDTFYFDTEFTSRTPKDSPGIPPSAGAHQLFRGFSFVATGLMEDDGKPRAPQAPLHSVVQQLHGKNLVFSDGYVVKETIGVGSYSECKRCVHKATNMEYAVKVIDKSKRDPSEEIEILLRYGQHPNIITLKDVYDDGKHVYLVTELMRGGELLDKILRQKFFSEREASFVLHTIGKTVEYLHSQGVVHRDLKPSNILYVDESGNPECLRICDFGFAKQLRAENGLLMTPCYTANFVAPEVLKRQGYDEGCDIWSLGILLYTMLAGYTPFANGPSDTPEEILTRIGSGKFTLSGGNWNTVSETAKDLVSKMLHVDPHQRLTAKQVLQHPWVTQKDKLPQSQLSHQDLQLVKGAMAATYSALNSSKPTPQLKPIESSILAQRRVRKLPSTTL

[8] = biological target: Mitogen-activated protein kinase kinase kinase 7 (Homo sapiens) (UniProt O43318); assay: Inhibition of TAK1 (unknown origin) at 250 nM by radioactive filter-binding assay; method in brief: as §1
[9] = biological target: Tyrosine-protein kinase Lck (Homo sapiens) (UniProt P06239); assay: Inhibition of LCK (unknown origin) at 250 nM by radioactive filter-binding assay; method in brief: as §1
[10] = biological target: Serine/threonine-protein kinase Chk2 (Homo sapiens) (UniProt O96017); assay: Inhibition of CHK2 (unknown origin) at 250 nM by radioactive filter-binding assay; method in brief: as §1
Serine/threonine-protein kinase Chk2 (Homo sapiens), sequence (O96017 whole entry): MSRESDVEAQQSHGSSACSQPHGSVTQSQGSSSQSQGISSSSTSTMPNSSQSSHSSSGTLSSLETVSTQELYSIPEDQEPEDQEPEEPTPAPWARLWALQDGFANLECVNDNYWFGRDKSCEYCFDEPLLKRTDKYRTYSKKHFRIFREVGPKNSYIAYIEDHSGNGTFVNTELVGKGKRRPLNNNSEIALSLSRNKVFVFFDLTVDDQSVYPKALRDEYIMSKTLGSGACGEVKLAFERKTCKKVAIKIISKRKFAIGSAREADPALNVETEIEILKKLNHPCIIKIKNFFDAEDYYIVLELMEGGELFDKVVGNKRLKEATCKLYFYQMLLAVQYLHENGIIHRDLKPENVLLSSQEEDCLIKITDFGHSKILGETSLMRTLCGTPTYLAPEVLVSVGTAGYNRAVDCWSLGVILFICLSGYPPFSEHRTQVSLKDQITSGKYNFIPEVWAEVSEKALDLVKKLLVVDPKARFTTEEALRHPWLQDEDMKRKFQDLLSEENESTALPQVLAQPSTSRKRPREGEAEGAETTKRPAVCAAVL

[11] = biological target: Serine/threonine-protein kinase Sgk1 (Homo sapiens) (UniProt O00141); assay: Inhibition of SGK1 (unknown origin) at 250 nM by radioactive filter-binding assay; method in brief: as §1
Serine/threonine-protein kinase Sgk1 (Homo sapiens), sequence (O00141 whole entry): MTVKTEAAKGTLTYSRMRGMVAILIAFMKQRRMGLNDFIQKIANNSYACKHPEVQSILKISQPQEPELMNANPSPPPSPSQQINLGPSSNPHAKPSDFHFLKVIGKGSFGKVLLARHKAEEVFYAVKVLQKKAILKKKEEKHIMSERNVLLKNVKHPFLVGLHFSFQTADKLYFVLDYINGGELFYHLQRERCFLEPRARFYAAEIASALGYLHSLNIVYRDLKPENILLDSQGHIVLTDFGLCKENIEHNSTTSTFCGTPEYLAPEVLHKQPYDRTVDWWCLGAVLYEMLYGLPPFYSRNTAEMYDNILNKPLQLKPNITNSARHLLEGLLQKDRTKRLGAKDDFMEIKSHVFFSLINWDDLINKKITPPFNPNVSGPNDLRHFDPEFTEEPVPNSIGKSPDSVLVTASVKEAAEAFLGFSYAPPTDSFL

[12] = biological target: Serine/threonine-protein kinase PAK 4 (Homo sapiens) (UniProt O96013); assay: Inhibition of PAK4 (unknown origin) at 250 nM by radioactive filter-binding assay; method in brief: as §1
Serine/threonine-protein kinase PAK 4 (Homo sapiens), sequence (O96013 whole entry, looked up): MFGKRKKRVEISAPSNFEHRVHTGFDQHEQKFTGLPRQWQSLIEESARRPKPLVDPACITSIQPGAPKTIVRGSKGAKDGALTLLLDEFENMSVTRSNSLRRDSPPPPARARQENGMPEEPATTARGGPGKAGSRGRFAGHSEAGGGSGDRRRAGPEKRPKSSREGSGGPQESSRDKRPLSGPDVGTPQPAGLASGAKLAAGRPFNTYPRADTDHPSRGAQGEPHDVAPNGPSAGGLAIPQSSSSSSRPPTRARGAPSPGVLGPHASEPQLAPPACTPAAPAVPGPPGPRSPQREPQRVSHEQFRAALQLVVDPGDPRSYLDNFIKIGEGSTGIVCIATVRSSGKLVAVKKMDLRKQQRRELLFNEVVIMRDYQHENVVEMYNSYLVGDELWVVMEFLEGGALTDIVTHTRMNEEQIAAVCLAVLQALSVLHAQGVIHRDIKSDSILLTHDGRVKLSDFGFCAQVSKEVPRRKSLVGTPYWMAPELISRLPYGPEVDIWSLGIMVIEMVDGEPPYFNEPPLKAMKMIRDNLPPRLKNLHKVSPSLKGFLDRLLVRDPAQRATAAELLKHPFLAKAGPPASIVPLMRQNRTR

[13] = biological target: Vascular endothelial growth factor receptor (Homo sapiens) (UniProt P17948+P35916+P35968); assay: Inhibition of VEGFR (unknown origin) at 250 nM by radioactive filter-binding assay; format: protein assay; method in brief: as §1
[14] = biological target: Tyrosine-protein kinase JAK2 (Homo sapiens) (UniProt O60674); assay: Inhibition of JAK2 (unknown origin) at 250 nM by radioactive filter-binding assay; method in brief: as §1
Tyrosine-protein kinase JAK2 (Homo sapiens), sequence (O60674 whole entry): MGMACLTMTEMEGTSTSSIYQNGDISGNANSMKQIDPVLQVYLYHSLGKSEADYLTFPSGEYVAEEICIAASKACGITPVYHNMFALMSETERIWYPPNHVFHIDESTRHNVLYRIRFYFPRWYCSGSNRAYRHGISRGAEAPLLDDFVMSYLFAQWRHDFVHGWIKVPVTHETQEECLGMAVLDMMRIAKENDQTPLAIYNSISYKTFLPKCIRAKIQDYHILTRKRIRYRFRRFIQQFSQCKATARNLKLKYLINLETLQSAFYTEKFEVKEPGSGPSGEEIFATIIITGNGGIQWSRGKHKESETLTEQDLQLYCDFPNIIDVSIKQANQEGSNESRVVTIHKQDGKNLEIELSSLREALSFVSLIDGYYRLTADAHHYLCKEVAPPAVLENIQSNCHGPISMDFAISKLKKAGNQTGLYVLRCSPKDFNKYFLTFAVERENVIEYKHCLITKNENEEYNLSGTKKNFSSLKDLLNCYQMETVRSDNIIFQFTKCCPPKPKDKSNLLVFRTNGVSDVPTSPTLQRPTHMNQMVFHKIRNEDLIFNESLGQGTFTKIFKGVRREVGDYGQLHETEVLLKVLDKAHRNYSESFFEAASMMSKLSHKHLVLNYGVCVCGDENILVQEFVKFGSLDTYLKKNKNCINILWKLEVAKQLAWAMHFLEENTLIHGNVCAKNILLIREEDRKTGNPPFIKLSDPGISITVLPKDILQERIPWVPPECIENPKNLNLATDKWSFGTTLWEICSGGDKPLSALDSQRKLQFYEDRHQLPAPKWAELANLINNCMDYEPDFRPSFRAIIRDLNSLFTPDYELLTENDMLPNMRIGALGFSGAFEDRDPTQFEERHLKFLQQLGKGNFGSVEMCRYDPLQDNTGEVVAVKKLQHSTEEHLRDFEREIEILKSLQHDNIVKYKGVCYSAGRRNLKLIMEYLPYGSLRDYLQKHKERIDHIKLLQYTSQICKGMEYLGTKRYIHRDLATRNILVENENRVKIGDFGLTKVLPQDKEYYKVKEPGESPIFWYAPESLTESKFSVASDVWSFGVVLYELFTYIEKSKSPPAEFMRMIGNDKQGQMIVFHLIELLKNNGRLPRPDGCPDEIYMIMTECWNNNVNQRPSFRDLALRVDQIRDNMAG

[15] = biological target: Serine/threonine-protein kinase 3 (Homo sapiens) (UniProt Q13188); assay: Inhibition of MST2 (unknown origin) at 250 nM by radioactive filter-binding assay; method in brief: as §1

Measured: inhibition

NCCCNc1nc(Nc2cccc(NC(=O)N3CCCC3)c2)ncc1I
> 80%: [1] | [2] | [3] | [4] | [5]

c1ccc2c(Nc3cc(C4CCC4)[nH]n3)nc(Nc3ccc4[nH]cnc4c3)nc2c1
not listed: [1] | [2] | [3] | [4] | [5]
> 80%: all other assays above
